Source: ChEMBL document CHEMBL1129501 (J Med Chem, 1996)

Experiments:
[1] = biological target: T1, Phosphodiesterase 1 (Homo sapiens, UniProt P54750+Q01064+Q14123); experiment: Antagonistic potency against calmodulin-dependent cyclic AMP phosphodiesterase relative to 4-Iodotamoxifen; assay type: functional; details: Canis lupus familiaris
[2] = biological target: Estrogen receptor (Rattus norvegicus) (UniProt P06211+Q62986)
[3] = biological target: T1, Phosphodiesterase 1; experiment: Inhibitory activity against calmodulin-dependent Phosphodiesterase was reported.; assay type: protein assay, Canis lupus familiaris
Method in brief: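 Calmodulin-dependent cAMP phosphodiesterase, 8-[3H]-cAMP substrate. Tritiated AMP converted to adenosine with snake venom 5'-nucleotidase. Nucleosides separated from substrate on Dowex anion exchanger, eluted with 3 mM acetic acid. Basal calmodulin-independent activity measured with 1 mM EGTA. Compounds in DMSO at several concentrations. IC50 against calmodulin-dependent activity, mean of triplicates ± standard error.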

[4] = biological target: T1, Phosphodiesterase 1; experiment: Antagonistic potency against calmodulin-dependent cyclic AMP phosphodiesterase relative to Idoxifene; assay type: functional; details: Canis lupus familiaris

Relative potency [1]	Binding affinity [2]	IC50 [3] [µM]	Relative potency [4]	SMILES
–	1.5	0.2	7.5	CC/C(=C(\c1ccc(I)cc1)c1ccc(OCCCCCCCCCN2CCCC2)cc1)c1ccccc1
–	–	1.5	–	CC/C(=C(\c1ccc(I)cc1)c1ccc(OCCN2CCCC2)cc1)c1ccccc1 [IDOXIFENE]
–	3	0.2	7.5	CC/C(=C(\c1ccc(I)cc1)c1ccc(OCCCCCCCN2CCCC2)cc1)c1ccccc1
–	3.5	0.2	7.5	CC/C(=C(\c1ccc(I)cc1)c1ccc(OCCCCCCCCN2CCCC2)cc1)c1ccccc1
–	9	1	1.5	CC/C(=C(\c1ccc(I)cc1)c1ccc(OCCCCN2CCCC2)cc1)c1ccccc1
–	8	0.8	1.9	CC/C(=C(\c1ccc(I)cc1)c1ccc(OCCCCCN2CCCC2)cc1)c1ccccc1
–	4	0.5	3	CC/C(=C(\c1ccc(I)cc1)c1ccc(OCCCCCCN2CCCC2)cc1)c1ccccc1
–	23	1.1	1.4	CC/C(=C(\c1ccc(I)cc1)c1ccc(OCCCN2CCCC2)cc1)c1ccccc1

Further lines, the compound ahead of its results:

SMILES	Relative potency [1]	Binding affinity [2]	IC50 [3] [µM]	Relative potency [4]
CC/C(=C(\c1ccc(I)cc1)c1ccc(OCCCN(C)C)cc1)c1ccccc1	1.2	8	2	–
CC/C(=C(\c1ccc(I)cc1)c1ccc(OCCCCCCCCN(C)C)cc1)c1ccccc1	7.7	2	0.3	–
CC/C(=C(\c1ccc(I)cc1)c1ccc(OCCCCCCN(C)C)cc1)c1ccccc1	5.8	8	0.4	–
CC/C(=C(\c1ccc(I)cc1)c1ccc(OCCCCCCCCCCN(C)C)cc1)c1ccccc1	1.9	0.4	1.2	–
CC/C(=C(\c1ccc(I)cc1)c1ccc(OCCCCN(C)C)cc1)c1ccccc1	1.1	25	2.2	–
CC/C(=C(\c1ccc(I)cc1)c1ccc(OCCCCCN(C)C)cc1)c1ccccc1	3.8	6	0.6	–
CC/C(=C(\c1ccc(I)cc1)c1ccc(OCCN(C)C)cc1)c1ccccc1	1	8	2.3	–
CC/C(=C(\c1ccc(I)cc1)c1ccc(OCCCCCCCCCCN2CCCC2)cc1)c1ccccc1	–	0.4	1.6	0.9
